Experimental data as given in ChEMBL document CHEMBL3526066, “In vitro metabolism of 17-(dimethylaminoethylamino)-17-demethoxygeldanamycin in human liver microsomes” (Drug Metab Dispos, 2011).

How the values were obtained:
Liver microsome [1] = assay: Drug level in boiled human liver microsomes treated with geldanamycin after 2 hrs; format: ADME
In short: (§1)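 Substrate (5 µM final) was incubated at 37°C with HLMs (1 mg/ml; boiled HLMs as negative control) in 0.1 M phosphate buffer with 3.3 mM MgCl2 and 1 mM β-NADPH, with or without 5 mM reduced GSH. Aliquots were taken at 1, 5, 10, 15, 30, 45, 60 and 120 min and quenched with ice-cold acetonitrile containing internal standard. Samples were analysed by LC-MS/MS, with values given as percent of the analyte/internal-standard peak area ratio at 1 min.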

Liver microsome [2] = assay: Drug level in human liver microsomes treated with 1 uM 17-DMAG by liquid chromatography-tandem mass spectrometry in presence of 10 uM alpha-naphthoflavone CYP1A2 inhibitor; format: ADME
In short: (§2)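 Pooled HLMs in 0.1 M phosphate buffer pH 7.4 with 1 mM β-NADPH, 3.3 mM MgCl2 and the selective inhibitor were preincubated 3 min at 37°C in a shaking water bath. 17-DMAG (1 µM final) was then added and incubated 20 min at 37°C, with parallel no-inhibitor controls. M1, M2, M3, M4 and M6 were quantified by LC-MS/MS MRM. Inhibition was taken as the ratio of metabolite formed with versus without inhibitor.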

Liver microsome [3] = assay: Drug level in human liver microsomes treated with 1 uM 17-DMAG by liquid chromatography-tandem mass spectrometry in presence of 1 uM tranylcypromine CYP2A6 inhibitor; format: ADME; in short: as §2
Liver microsome [4] = assay: Drug level in human liver microsomes treated with 1 uM 17-DMAGby liquid chromatography-tandem mass spectrometry in presence of 1 uM sulfaphenazole CYP2C9 inhibitor; format: ADME; in short: as §2
Liver microsome [5] = assay: Drug level in human liver microsomes treated with 1 uM 17-DMAG by liquid chromatography-tandem mass spectrometry in presence of 10 uM ticlopidine CYP2B6 inhibitor; format: ADME; in short: as §2
Liver microsome [6] = assay: Retention time in human liver microsomes treated with 10 uM […] after 2 hrs by liquid chromatography-tandem mass spectrometry; format: ADME
In short: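 17-DMAG (10 µM initial) was incubated with HLMs (1 mg/ml) in 0.1 M phosphate buffer with 3.3 mM MgCl2 and 1 mM β-NADPH at 37°C for 2 h alongside negative controls, then quenched with ice-cold acetonitrile. Samples were run on a C18 column with a 0.1% formic acid/ammonium formate–acetonitrile gradient (10–90% B in 10 min) using MS full scan, MRM, EPI and MS3 scans.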

Liver microsome [7] = assay: Drug level in human liver microsomes treated with 1 uM 17-DMAG by liquid chromatography-tandem mass spectrometry in presence of 1 uM quinidine CYP2D6 inhibitor; format: ADME; in short: as §2
Cytochrome P450 3A4 = Cytochrome P450 3A4 (Homo sapiens, UniProt P08684); assay: Drug level assessed as human recombinant CYP3A4-mediated oxidative metabolism treated with 1 uM 17-DMAG after 30 mins by liquid chromatography-tandem mass spectrometry; format: ADME; details: recombinant enzyme, 0.5 h
Sequence of Cytochrome P450 3A4 (P08684 whole entry): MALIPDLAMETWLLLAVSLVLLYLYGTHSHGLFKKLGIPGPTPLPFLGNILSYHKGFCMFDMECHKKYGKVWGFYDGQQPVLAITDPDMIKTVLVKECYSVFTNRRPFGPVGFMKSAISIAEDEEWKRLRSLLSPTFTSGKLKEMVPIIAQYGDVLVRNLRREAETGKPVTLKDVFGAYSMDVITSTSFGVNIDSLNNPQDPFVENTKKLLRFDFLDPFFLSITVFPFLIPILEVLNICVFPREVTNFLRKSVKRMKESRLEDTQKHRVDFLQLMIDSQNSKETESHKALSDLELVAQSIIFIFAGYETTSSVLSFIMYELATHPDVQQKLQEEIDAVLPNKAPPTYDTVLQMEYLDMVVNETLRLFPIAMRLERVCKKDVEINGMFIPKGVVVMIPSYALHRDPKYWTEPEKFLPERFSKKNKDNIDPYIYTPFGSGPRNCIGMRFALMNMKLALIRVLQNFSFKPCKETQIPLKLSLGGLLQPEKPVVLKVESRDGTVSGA
In short: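 Recombinant human P450 (E. coli-expressed, coexpressed with cytochrome b5), 20 pmol per 200 µl incubation with 0.2 mg reduced β-NADPH and 3.3 mM MgCl2 in 0.1 M phosphate buffer pH 7.4. Preincubated at 37°C in a shaking water bath, then 1 µM 17-DMAG added. E. coli control microsomes lacking P450 cDNA served as negative control. Metabolite (M1–M4, M6) formation rates were read by LC-MS/MS MRM and expressed as percent of the CYP3A4 rate.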

Liver microsome [8] = assay: Drug level in human liver microsomes treated with 1 uM 17-DMAG by liquid chromatography-tandem mass spectrometry in presence of 1 uM quercetin CYP2C8 inhibitor; format: ADME; in short: as §2
Liver microsome [9] = assay: Drug level in human liver microsomes treated with 1 uM 17-DMAG by liquid chromatography-tandem mass spectrometry in presence of 10 uM diethyldithiocarbamate CYP2E1 inhibitor; format: ADME; in short: as §2
Liver microsome [10] = assay: Drug metabolism in human liver microsomes assessed as (4E,6Z,8S,9S,10E,12S,13R,14S,16R)-19-(2-(dimethylamino)ethylamino)-8,13-dihydroxy-14-methoxy-4,10,12,16-tetramethyl-3,20,22-trioxo-2-azabicyclo[16.3.1]docosa-1(21),4,6,10,18-pentaen-9-yl carbamate formation at 1 uM 17-DMAG by liquid chromatography-tandem mass spectrometry in presence of 1 uM ketoconazole CYP3A inhibitor; format: ADME
[11] = Drug metabolism in human liver microsomes assessed as stability after 2 hrs relative to control by liquid chromatography-tandem mass spectrometry; format: ADME; details: read-out: Stability
In short: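 Pooled human liver microsomes (1 mg/ml) were incubated at 37°C with substrate (5 µM final), 1 mM β-NADPH and 3.3 mM MgCl2 in 0.1 M phosphate buffer, with or without 5 mM reduced GSH. Aliquots were taken from 1 to 120 min and quenched in ice-cold acetonitrile containing internal standard. LC-MS/MS peak-area ratios to internal standard were normalised to the 1-min sample.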

[12] = Drug metabolism in human liver microsomes assessed as stability during first 5 mins relative to control in presence of reduced GSH by liquid chromatography-tandem mass spectrometry; format: ADME; details: read-out: Stability; in short: as §1
[13] = Drug metabolism in human liver microsomes assessed as stability after 120 mins relative to control in presence of reduced GSH by liquid chromatography-tandem mass spectrometry; format: ADME; details: read-out: Stability; in short: as §1
[14] = Drug metabolism in human liver microsomes assessed as stability after 5 mins relative to control in presence of reduced GSH by liquid chromatography-tandem mass spectrometry; format: ADME; in short: as §1
Liver microsome [15] = assay: Drug metabolism in human liver microsomes assessed as 17-(allylamino)-17-demethoxygeldanamycin hydroquinone formation after 1 hr relative to control by liquid chromatography-tandem mass spectrometry; format: ADME; in short: as §1
[16] = Terminal half life in human; format: ADME, organism-based; details: in vivo, read-out: beta t1/2 (converted)
Liver microsome [17] = assay: Drug metabolism in human liver microsomes assessed as stability after 45 mins relative to control by liquid chromatography-tandem mass spectrometry; format: ADME; details: 0.75 h; in short: as §1
Liver microsome [18] = assay: Drug metabolism in human liver microsomes assessed as 17-aminogeldanamycin formation at 37 degC in presence of reduced GSH by liquid chromatography-tandem mass spectrometry; format: ADME; details: read-out: Km(app)

Drug metabolism (Liver microsome [2])	Drug metabolism (Liver microsome [3])	Drug metabolism (Liver microsome [4])	Drug metabolism (Liver microsome [5])	Retention_time (Liver microsome [6]) [min]	Drug metabolism (Liver microsome [7])	Drug metabolism (Cytochrome P450 3A4)	Drug metabolism (Liver microsome [8])	Drug metabolism (Liver microsome [9])	Compound	other results
									COc1c(O)cc2c(O)c1C[C@@H](C)C[C@H](OC)[C@H](O)[C@@H](C)/C=C(\C)[C@H](OC(N)=O)[C@@H](OC)/C=C\C=C(/C)C(=O)N2	Drug metabolism (Liver microsome [1]): metabolite_detected
metabolite_detected	metabolite_detected	metabolite_detected	metabolite_detected	8.21	metabolite_detected	metabolite_detected	metabolite_detected	metabolite_detected	CO[C@H]1/C=C\C=C(/C)C(=O)NC2=CC(=O)C(NCCN(C)C)=C(C[C@@H](C)C[C@H](OC)[C@H](O)[C@@H](C)/C=C(\CO)[C@@H]1OC(N)=O)C2=O	
metabolite_detected	metabolite_detected	metabolite_detected	metabolite_detected	9.04	metabolite_detected	metabolite_detected	metabolite_detected	metabolite_detected	CO[C@H]1/C=C\C=C(/C)C(=O)NC2=CC(=O)C(NC(O)CN(C)C)=C(C[C@@H](C)C[C@H](OC)[C@H](O)[C@@H](C)/C=C(\C)[C@@H]1OC(N)=O)C2=O (some centres not stated)	
metabolite_detected	metabolite_detected	metabolite_detected	metabolite_detected	7.57	metabolite_detected	metabolite_detected	metabolite_detected	metabolite_detected	CO[C@H]1/C=C\C=C(/C)C(=O)NC2=CC(=O)C(NCCN(C)C)=C(C[C@@H](C)C[C@H](O)[C@H](O)[C@@H](C)/C=C(\C)[C@@H]1OC(N)=O)C2=O	
metabolite_detected	metabolite_detected	metabolite_detected	metabolite_detected	7.13	metabolite_detected	metabolite_detected	metabolite_detected	metabolite_detected	CO[C@H]1C[C@H](C)CC2=C(NCCN(C)C)C(=O)C=C(NC(=O)/C(C)=C/C=C\[C@H](O)[C@@H](OC(N)=O)/C(C)=C/[C@H](C)[C@H]1O)C2=O	Drug metabolism (Liver microsome [10]): metabolite_not_detected
				8.4					CO[C@H]1/C=C\C=C(/C)C(=O)NC2=CC(=O)C(/N=C/CN(C)C)=C(C[C@@H](C)C[C@H](OC)[C@H](O)[C@@H](C)/C=C(\C)[C@@H]1OC(N)=O)C2=O	
									COC1=C2C[C@@H](C)C[C@H](OC)[C@H](O)[C@@H](C)/C=C(\C)[C@H](OC(N)=O)[C@@H](OC)/C=C\C=C(/C)C(=O)NC(=CC1=O)C2=O [GELDANAMYCIN]	remaining at 2 h [11]: 73%; remaining at 5 min [12]: 75.3%; remaining at 2 h [13]: 46.6%; remaining at 5 min [14]: 75.3%
									C=CCNc1c(O)cc2c(O)c1C[C@@H](C)C[C@H](OC)[C@H](O)[C@@H](C)/C=C(\C)[C@H](OC(N)=O)[C@@H](OC)/C=C\C=C(/C)C(=O)N2 [RETASPIMYCIN]	Drug metabolism (Liver microsome [15]): metabolite_not_detected
									C=CCNC1=C2C[C@@H](C)C[C@H](OC)[C@H](O)[C@@H](C)/C=C(\C)[C@H](OC(N)=O)[C@@H](OC)/C=C\C=C(/C)C(=O)NC(=CC1=O)C2=O [TANESPIMYCIN]	half-life [16]: 4 h; Stability (Liver microsome [17]): Unstable; Km (Liver microsome [18]): 29.1 µM
